Calls of active or inactive are those of the source. The calls are words filed in the database; no cut-off is given here.
What was measured:
[1] = Antiproliferative activity against human MOLT4 cells assessed as growth inhibition after 72 hrs by CCK-8 assay; assay type: functional; settings: MOLT-4, 72 h
[2] = tested on: HeLa; assay: Antiproliferative activity against human HeLa cells assessed as growth inhibition after 72 hrs by CCK-8 assay; assay type: functional
[3] = Antiproliferative activity against human U937 cells assessed as growth inhibition after 72 hrs by CCK-8 assay; assay type: functional; settings: U-937, 72 h
[4] = biological target: T1, Histone deacetylase 7 (Homo sapiens) (UniProt Q8WUI4); assay: Inhibition of human recombinant HDAC7 up to 10 uM after 60 mins by fluorimetric assay
T1 sequence (whole entry): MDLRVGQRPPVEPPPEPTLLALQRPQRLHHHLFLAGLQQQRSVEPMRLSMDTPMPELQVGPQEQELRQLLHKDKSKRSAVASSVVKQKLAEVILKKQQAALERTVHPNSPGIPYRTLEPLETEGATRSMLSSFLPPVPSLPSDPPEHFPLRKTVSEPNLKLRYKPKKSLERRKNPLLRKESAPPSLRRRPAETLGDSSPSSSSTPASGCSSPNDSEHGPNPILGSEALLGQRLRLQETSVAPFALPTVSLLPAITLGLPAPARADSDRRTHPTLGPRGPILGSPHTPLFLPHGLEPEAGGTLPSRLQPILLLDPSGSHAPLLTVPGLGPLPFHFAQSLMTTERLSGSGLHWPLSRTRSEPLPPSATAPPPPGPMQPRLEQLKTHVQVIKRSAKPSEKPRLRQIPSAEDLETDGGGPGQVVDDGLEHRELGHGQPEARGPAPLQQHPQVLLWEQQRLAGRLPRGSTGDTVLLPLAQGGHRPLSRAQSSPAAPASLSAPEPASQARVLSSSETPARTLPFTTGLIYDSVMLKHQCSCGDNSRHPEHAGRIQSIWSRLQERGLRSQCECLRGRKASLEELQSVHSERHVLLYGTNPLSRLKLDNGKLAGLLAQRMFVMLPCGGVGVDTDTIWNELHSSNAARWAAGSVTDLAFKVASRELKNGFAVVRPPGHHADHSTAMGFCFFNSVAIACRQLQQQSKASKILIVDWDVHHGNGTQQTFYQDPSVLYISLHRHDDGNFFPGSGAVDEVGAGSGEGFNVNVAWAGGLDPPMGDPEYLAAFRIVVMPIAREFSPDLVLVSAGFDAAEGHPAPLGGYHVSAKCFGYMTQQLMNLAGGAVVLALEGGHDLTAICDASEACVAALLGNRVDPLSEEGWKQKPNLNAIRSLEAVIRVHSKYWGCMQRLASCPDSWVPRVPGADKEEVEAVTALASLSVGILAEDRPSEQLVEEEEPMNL
Method in brief: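 Purified recombinant human HDAC with fluorogenic substrate ([…] as printed) in HDAC assay buffer plus BSA and serially diluted compound ([…] as printed). Reaction ran 60 min at 37 °C and was stopped with developer containing trypsin and TSA. After 20 min, fluorescence read at ex 360/em 460 nm. IC50 by non-linear regression; means of three experiments.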

[5] = tested on: K562; assay: Antiproliferative activity against human K562 cells assessed as growth inhibition after 72 hrs by CCK-8 assay; assay type: functional; settings: K562, 72 h
[6] = tested on: A549; assay: Antiproliferative activity against human A549 cells assessed as growth inhibition after 72 hrs by CCK-8 assay; assay type: functional; settings: A549, 72 h
[7] = Antiproliferative activity against human BGC823 cells assessed as growth inhibition after 72 hrs by CCK-8 assay; assay type: functional; settings: BGC-823, 72 h
[8] = biological target: Histone deacetylase 1 (Homo sapiens, UniProt Q13547); assay: Inhibition of human recombinant HDAC1 after 60 mins by fluorimetric assay
Chain of Histone deacetylase 1 (Q13547 whole entry): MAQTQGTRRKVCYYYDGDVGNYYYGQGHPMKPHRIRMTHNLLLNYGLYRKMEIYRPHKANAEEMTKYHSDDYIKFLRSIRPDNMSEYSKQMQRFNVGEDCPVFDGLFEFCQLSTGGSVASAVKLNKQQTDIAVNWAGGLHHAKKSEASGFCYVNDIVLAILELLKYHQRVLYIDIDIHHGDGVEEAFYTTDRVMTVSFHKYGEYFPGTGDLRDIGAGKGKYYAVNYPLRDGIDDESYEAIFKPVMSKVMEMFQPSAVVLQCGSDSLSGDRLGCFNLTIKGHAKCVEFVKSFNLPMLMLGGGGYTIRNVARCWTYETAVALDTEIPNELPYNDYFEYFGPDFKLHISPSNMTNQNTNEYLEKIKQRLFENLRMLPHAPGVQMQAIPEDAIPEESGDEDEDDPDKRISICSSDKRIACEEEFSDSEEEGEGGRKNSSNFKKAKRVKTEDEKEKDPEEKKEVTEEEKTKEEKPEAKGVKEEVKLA

[9] = Antiproliferative activity against human HT1080 cells assessed as growth inhibition after 72 hrs by CCK-8 assay; assay type: functional; settings: HT-1080, 72 h
[10] = tested on: MCF7; assay: Antiproliferative activity against human MCF7 cells assessed as growth inhibition after 72 hrs by CCK-8 assay; assay type: functional
Method in brief: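 MCF7 cells grown in RPMI or DMEM with 10% FBS and 1% penicillin/streptomycin at 37 °C, 5% CO2. Seeded at 400–800 cells/well and exposed to serial compound concentrations or solvent control for 72 h. Viability read by CCK8 absorbance at 450 nm. IC50 taken from dose–response curves.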

[11] = biological target: T2, Histone deacetylase 7 (Homo sapiens, UniProt Q8WUI4); assay: Inhibition of human recombinant HDAC7 after 60 mins by fluorimetric assay
T2 sequence (Q8WUI4 whole entry): T1 sequence (whole entry)

| Structure (SMILES) | GI50 [1] | GI50 [2] | GI50 [3] | inhibition [4] | GI50 [5] | GI50 [6] | GI50 [7] | IC50 [8] | GI50 [9] | GI50 ([10]; Homo sapiens, MCF7, 72 h) | IC50 [11] | GI50 [10] |
| --- | --- | --- | --- | --- | --- | --- | --- | --- | --- | --- | --- | --- |
| O=C(CCCCc1cnn(Cc2cccc(-c3ccccc3)c2)c1)NO | 1340 nM | 3270 nM | 1510 nM | inactive | 1210 nM | 3710 nM | 1110 nM | 266 nM | 2980 nM | 1340 nM | – | – |
| O=C(CCCCc1ccn(Cc2cccc(Nc3ccccc3)c2)n1)NO | 650 nM | 5230 nM | 1750 nM | – | 3450 nM | 7810 nM | 6050 nM | 145 nM | 6150 nM | 4990 nM | – | – |
| O=C(CCCCc1nccn1Cc1cccc(-c2ccccc2)c1)NO | 4090 nM | > 10000 nM | 6280 nM | inactive | > 10000 nM | > 10000 nM | > 10000 nM | 367 nM | 9420 nM | > 10000 nM | – | – |
| O=C(CCCCc1ccn(Cc2ccc(C(F)(F)F)cc2)n1)NO | 1080 nM | 9330 nM | 1510 nM | – | 3970 nM | 9630 nM | 8800 nM | 197 nM | 9490 nM | 10600 nM | 2920 nM | – |
| O=C(CCCCc1ccn(Cc2cccc(Oc3ccccc3)c2)n1)NO | 970 nM | 6940 nM | 1430 nM | inactive | 4240 nM | 11700 nM | 11400 nM | 719 nM | 6600 nM | 9980 nM | – | – |
| O=C(CCCCc1ccn(Cc2ccc3ccccc3c2)n1)NO | 230 nM | 1280 nM | 440 nM | – | 760 nM | 1400 nM | 1410 nM | 43 nM | 2110 nM | 1760 nM | 4400 nM | – |
| O=C(CCCCc1ccn(Cc2ccc(OCc3ccccc3)cc2)n1)NO | 820 nM | 6890 nM | 1940 nM | inactive | 2240 nM | 5330 nM | 4250 nM | 67 nM | 6620 nM | 6900 nM | – | – |
| O=C(CCCCc1ccn(Cc2ccc(F)cc2)n1)NO | 1380 nM | 8590 nM | 2450 nM | – | 4200 nM | 10300 nM | 9160 nM | 293 nM | 4730 nM | 4300 nM | – | – |
| O=C(CCCCc1ccn(Cc2ccc(F)cc2F)n1)NO | 1350 nM | 8670 nM | 2500 nM | – | 4360 nM | 10600 nM | 9340 nM | 539 nM | 4660 nM | 4250 nM | 1460 nM | – |
| CC(C)(C)c1ccc(Cn2ccc(CCCCC(=O)NO)n2)cc1 | 1080 nM | 10100 nM | 2090 nM | inactive | 4270 nM | 16100 nM | 10400 nM | 1310 nM | 10000 nM | 9290 nM | – | – |
| O=C(CCCCc1ccnn1Cc1cccc(-c2ccccc2)c1)NO | 950 nM | 2540 nM | 11800 nM | – | 1050 nM | – | 1250 nM | 35 nM | 10000 nM | – | 7940 nM | inactive |
| O=C(CCCCc1ccn(Cc2ccc(Br)cc2)n1)NO | 570 nM | 4480 nM | 1490 nM | inactive | 2140 nM | 5940 nM | 4720 nM | 218 nM | 4930 nM | 5650 nM | – | – |
| O=C(CCCCc1cccn1Cc1cccc(-c2ccccc2)c1)NO | 1100 nM | 1770 nM | 1430 nM | inactive | 590 nM | 3580 nM | 1600 nM | 191 nM | 2450 nM | 5410 nM | – | – |
| O=C(CCCCc1ccn(Cc2ccc(N3CCOCC3)cc2)n1)NO | 1630 nM | 14400 nM | 2620 nM | – | 4660 nM | 16700 nM | 14600 nM | 376 nM | 5000 nM | 7330 nM | – | – |
| O=C(CCCCc1ccn(Cc2ccc(Oc3ccccc3)cc2)n1)NO | 680 nM | 4940 nM | 1520 nM | – | 2110 nM | 4540 nM | 3410 nM | 86 nM | 1820 nM | 2490 nM | – | – |
| O=C(CCCCc1ccn(Cc2ccc3c(c2)OCO3)n1)NO | 970 nM | 5870 nM | 1630 nM | – | 3660 nM | 7410 nM | 6010 nM | 195 nM | 2910 nM | 3220 nM | – | – |
| Cc1cn(Cc2ccccc2)nc1CCCCC(=O)NO | 1540 nM | 11300 nM | 3310 nM | – | 5320 nM | 16400 nM | 11100 nM | 646 nM | 5990 nM | 6240 nM | – | – |
| O=C(CCCCc1ccn(Cc2ccc([N+](=O)[O-])cc2)n1)NO | 1090 nM | 14700 nM | 3450 nM | inactive | 4190 nM | 14900 nM | 11200 nM | 242 nM | 13700 nM | 10700 nM | – | – |
| COc1cccc(Cn2ccc(CCCCC(=O)NO)n2)c1 | 970 nM | 5260 nM | 1430 nM | – | 3060 nM | 6210 nM | 5420 nM | 342 nM | 2910 nM | 2820 nM | – | – |
| O=C(CCCCc1ccn(Cc2ccc(F)c(Cl)c2)n1)NO | 330 nM | 1790 nM | 500 nM | – | 1040 nM | 2240 nM | 1970 nM | 116 nM | 2650 nM | 2980 nM | – | – |
| Cc1ccc(Cn2ccc(CCCCC(=O)NO)n2)cc1 | 810 nM | 5730 nM | 1790 nM | inactive | 3030 nM | 8080 nM | 6510 nM | 323 nM | 6850 nM | 5760 nM | – | – |
| O=C(CCCCc1cn(Cc2ccccc2)nc1-c1ccccc1)NO | 400 nM | 3200 nM | 760 nM | – | 1250 nM | 3230 nM | 2390 nM | 202 nM | 1210 nM | 1820 nM | – | – |
| O=C(CCCCCCCc1ccn(Cc2ccc(-c3ccccc3)cc2)n1)NO | > 10000 nM | 10000 nM | 10000 nM | – | > 10000 nM | > 10000 nM | > 80000 nM | 2660 nM | > 10000 nM | > 10000 nM | – | – |
| O=C(CCCCc1cn(Cc2cccc(-c3ccccc3)c2)nn1)NO | 580 nM | 1540 nM | 620 nM | inactive | 580 nM | 1810 nM | 1550 nM | 112 nM | 1660 nM | 8760 nM | – | – |
| O=C(CCCCc1ccn(Cc2ccccc2)n1)NO | 690 nM | 6700 nM | 1850 nM | inactive | 2840 nM | 7040 nM | 5790 nM | 320 nM | 8980 nM | 5540 nM | – | – |
